The values below come from ChEMBL document CHEMBL4665800, “Biased Agonism at Nociceptin/Orphanin FQ Receptors: A Structure Activity Study on N/OFQ(1-13)-NH” (J Med Chem, 2020).

Starred links: 1 amine or outer side, 2 acyl side, 3 side chain; linkers in the order of their positions; H or OH if unused. Positions of bridges follow the written chain, without caps; N, C: chain ends. Non-standard residues stand in square brackets, D forms with d. Residues, ends and D or L forms follow the SMILES beside them. Chains are numbered I, II in the order given. *: point of attachment. X1 = CCCCCCCCCCCCCCCC(=O)NCCCN1C(=O)CC(*)C1=O; X2 = O=C1CC([*:1])C(=O)N1CCCC(=O)[*:2]; Ac5c = NC1(C(=O)O)CCCC1; Ac3c = NC1(C(=O)O)CC1; Aib = CC(C)(N)C(=O)O

For test [1], the target named is T1, Nociceptin receptor (Homo sapiens, UniProt P41146). Kind of test: Agonist activity at NOP (unknown origin) expressed in HEK293 cell membranes co-expressing Gbeta1-RGFP protein assessed as induction of G protein activation incubated for 15 mins by BRET assay. In kind it is cell-based. A digest of the protocol: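 Membranes (3 μg protein) from HEK293 cells stably co-expressing NOP-RLuc and Gβ1-RGFP, in DPBS. Coelenterazine 5 μM final; ligands in PBS–BSA 0.01%. BRET ratio (RGFP 510 nm / RLuc 460 nm) read 15 min after agonist, room temperature. Values are vehicle-subtracted stimulated BRET ratio. Mean of five experiments in duplicate.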
T1 sequence (P41146 whole entry): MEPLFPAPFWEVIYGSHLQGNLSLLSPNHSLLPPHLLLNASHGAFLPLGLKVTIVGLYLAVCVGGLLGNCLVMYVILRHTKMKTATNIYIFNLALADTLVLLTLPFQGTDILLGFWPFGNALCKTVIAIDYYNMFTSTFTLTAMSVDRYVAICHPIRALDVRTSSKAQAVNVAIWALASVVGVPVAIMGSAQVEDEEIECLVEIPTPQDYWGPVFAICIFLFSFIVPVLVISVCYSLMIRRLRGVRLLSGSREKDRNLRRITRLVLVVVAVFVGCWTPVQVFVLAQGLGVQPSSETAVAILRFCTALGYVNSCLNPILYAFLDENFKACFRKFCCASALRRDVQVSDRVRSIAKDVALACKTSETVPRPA
Background: In BRET a luciferase serves as donor, and the signal depends on an acceptor being close.

Test [2] addresses T1, Nociceptin receptor. The test is described as follows: Agonist activity at NOP (unknown origin) […] assessed as induction of beta-arrestin2 activation incubated for 15 mins by BRET assay. In kind it is cell-based, HEK293.
Test [3] has as its target T1, Nociceptin receptor. Kind of test: Bias factor, selectivity for agonist activity at NOP (unknown origin) expressed in HEK293 cell membranes co-expressing beta-arrestin2-RGFP protein assessed as induction of beta-arrestin2 activation to agonist activity at NOP (unknown origin) expressed in HEK293 cell membranes co-expressing Gbeta1-RGFP protein assessed as induction of G protein activation. In kind it is cell-based. A digest of the protocol:
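Concentration–response curves in the NOP G protein and β-arrestin 2 BRET assays were fitted to the Black–Leff operational model. Mean of at least five experiments with 95% confidence limits.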

What is called EC50 is the concentration needed to bring the measured effect to its halfway point. For `C[C@H](NC(=O)CNC(=O)[C@@H](NC(=O)[C@H](Cc1ccccc1)NC(=O)CNC(=O)CNC(=O)[C@@H](N)Cc1ccccc1)[C@@H](C)O)C(=O)N[C@@H](CCCNC(=N)N)C(=O)N[C@@H](CCCCN)C(=O)N[C@@H](CO)C(=O)N[C@@H](C)C(=O)N[C@@H](CCCNC(=N)N)C(=O)N[C@@H](CCCCN)C(=O)N[C@@H](CSC1CC(=O)N(CCCC(=O)N[C@@H](CCCCN)C(=O)N[C@@H](CCCCN)C(=O)N[C@@H](CCCCN)C(=O)N[C@@H](CCCCN)C(=O)N[C@@H](CCCCN)C(=O)N[C@@H](CCCCN)C(N)=O)C1=O)C(N)=O` (stereo not given in full), the EC50 is 0.0871 nM at Nociceptin receptor [1] and 6.03 nM on Nociceptin receptor [2]. The Selectivity Index at Nociceptin receptor [3] is 0.83.

As for `CCCCCCCCCCCCCCCC(=O)NCCCN1C(=O)CC(SC[C@H](NC(=O)[C@H](CCCCN)NC(=O)[C@H](CCCNC(=N)N)NC(=O)[C@H](C)NC(=O)CNC(=O)[C@@H](NC(=O)[C@H](Cc2ccccc2)NC(=O)CNC(=O)CNC(=O)[C@@H](N)Cc2ccccc2)[C@@H](C)O)C(=O)N[C@@H](C)C(=O)N[C@@H](CCCNC(=N)N)C(=O)N[C@@H](CCCCN)C(N)=O)C1=O` (stereo not given in full) (H-FGGFTGARKC(X1)ARK-NH2), the EC50 is 0.288 nM on Nociceptin receptor [1] and 19.1 nM on Nociceptin receptor [2]. In addition, the Selectivity Index at Nociceptin receptor [3] worked out at 0.91.

For the compound `CCCCCCCCCCCCCCCC(=O)NCCCN1C(=O)CC(SC[C@H](NC(=O)[C@H](C)NC(=O)[C@H](CO)NC(=O)[C@H](CCCCN)NC(=O)[C@H](CCCNC(=N)N)NC(=O)[C@H](C)NC(=O)CNC(=O)[C@@H](NC(=O)[C@H](Cc2ccccc2)NC(=O)CNC(=O)CNC(=O)[C@@H](N)Cc2ccccc2)[C@@H](C)O)C(=O)N[C@@H](CCCCN)C(N)=O)C1=O` (stereo not given in full) (H-FGGFTGARKSAC(X1)K-NH2), the EC50 at Nociceptin receptor [1] is 0.525 nM; on Nociceptin receptor [2], 22.4 nM.

Turning to `CCCCCCCCCCCCCCCC(=O)NCCCN1C(=O)CC(SC[C@H](NC(=O)[C@H](CCCNC(=N)N)NC(=O)[C@H](C)NC(=O)[C@H](CO)NC(=O)[C@H](CCCCN)NC(=O)[C@H](CCCNC(=N)N)NC(=O)[C@H](C)NC(=O)CNC(=O)[C@@H](NC(=O)[C@H](Cc2ccccc2)NC(=O)CNC(=O)CNC(=O)[C@@H](N)Cc2ccccc2)[C@@H](C)O)C(N)=O)C1=O` (stereo not given in full) (H-FGGFTGARKSARC(X1)-NH2), the figures for the EC50 at Nociceptin receptor [1] and at Nociceptin receptor [2] were 1.26 nM and 55 nM, respectively. The Selectivity Index on Nociceptin receptor [3] was determined as 0.7.

Turning to `CCCCCCCCCCCCCCCC(=O)NCCCN1C(=O)CC(SC[C@H](NC(=O)[C@H](CO)NC(=O)[C@H](CCCCN)NC(=O)[C@H](CCCNC(=N)N)NC(=O)[C@H](C)NC(=O)CNC(=O)[C@@H](NC(=O)[C@H](Cc2ccccc2)NC(=O)CNC(=O)CNC(=O)[C@@H](N)Cc2ccccc2)[C@@H](C)O)C(=O)N[C@@H](CCCNC(=N)N)C(=O)N[C@@H](CCCCN)C(N)=O)C1=O` (stereo not given in full) (H-FGGFTGARKSC(X1)RK-NH2), the EC50 on Nociceptin receptor [1] was 0.437 nM; on Nociceptin receptor [2], 34.7 nM. Moreover, the Selectivity Index at Nociceptin receptor [3] was found to be 1.11.

Consider `C[C@H](NC(=O)CNC(=O)[C@@H](NC(=O)[C@H](Cc1ccccc1)NC(=O)CNC(=O)CNC(=O)[C@@H](N)Cc1ccccc1)[C@@H](C)O)C(=O)N[C@@H](CCCNC(=N)N)C(=O)N[C@@H](CCCCN)C(=O)N[C@@H](CO)C(=O)NC1(C(=O)N[C@@H](CCCNC(=N)N)C(=O)N[C@@H](CCCCN)C(N)=O)CCCC1` (H-FGGFTGARKS[Ac5c]RK-NH2), for which the Selectivity Index at Nociceptin receptor [3] stood at 0.31.

Regarding `C[C@H](NC(=O)CNC(=O)[C@@H](NC(=O)[C@H](Cc1ccccc1)NC(=O)CNC(=O)CNC(=O)[C@@H](N)Cc1ccccc1)[C@@H](C)O)C(=O)N[C@@H](CCCNC(=N)N)C(=O)N[C@@H](CCCCN)C(=O)N[C@@H](CO)C(=O)NC(C)(C)C(=O)N[C@@H](CCCNC(=N)N)C(=O)N[C@@H](CCCCN)C(N)=O` (H-FGGFTGARKS[Aib]RK-NH2), at Nociceptin receptor [3], the Selectivity Index was determined as 0.29.

As for `C[C@H](NC(=O)[C@H](CO)NC(=O)[C@H](CCCCN)NC(=O)[C@H](CCCNC(=N)N)NC(=O)C1(NC(=O)CNC(=O)[C@@H](NC(=O)[C@H](Cc2ccccc2)NC(=O)CNC(=O)CNC(=O)[C@@H](N)Cc2ccccc2)[C@@H](C)O)CC1)C(=O)N[C@@H](CCCNC(=N)N)C(=O)N[C@@H](CCCCN)C(N)=O` (H-FGGFTG[Ac3c]RKSARK-NH2), the Selectivity Index at Nociceptin receptor [3] was 0.4.

Consider `C[C@H](NC(=O)[C@H](CO)NC(=O)[C@H](CCCCN)NC(=O)[C@H](CCCNC(=N)N)NC(=O)C1(NC(=O)CNC(=O)[C@@H](NC(=O)[C@H](Cc2ccccc2)NC(=O)CNC(=O)CNC(=O)[C@@H](N)Cc2ccccc2)[C@@H](C)O)CCCC1)C(=O)N[C@@H](CCCNC(=N)N)C(=O)N[C@@H](CCCCN)C(N)=O` (H-FGGFTG[Ac5c]RKSARK-NH2), for which the Selectivity Index at Nociceptin receptor [3] is 0.08.

As for `C[C@H](NC(=O)CCCN1C(=O)CC(SC[C@H](NC(=O)[C@H](CCCCN)NC(=O)[C@H](CCCNC(=N)N)NC(=O)[C@H](C)NC(=O)[C@H](CO)NC(=O)[C@H](CCCCN)NC(=O)[C@H](CCCNC(=N)N)NC(=O)[C@H](C)NC(=O)CNC(=O)[C@@H](NC(=O)[C@H](Cc2ccccc2)NC(=O)CNC(=O)CNC(=O)[C@@H](N)Cc2ccccc2)[C@@H](C)O)C(N)=O)C1=O)C(=O)N[C@@H](CC(=O)O)C(=O)N[C@@H](C)C(=O)N[C@@H](CC(=O)O)C(=O)N[C@@H](C)C(=O)N[C@@H](CC(=O)O)C(=O)N[C@@H](C)C(=O)N[C@@H](CC(=O)O)C(=O)N[C@@H](C)C(=O)N[C@@H](CC(=O)O)C(=O)N[C@@H](C)C(=O)N[C@@H](CC(=O)O)C(N)=O` (stereo not given in full) (I: H-FGGFTGARKSARKC-NH2 / II: ADADADADADAD-NH2; linker I:14-II:N via X2), the EC50 on Nociceptin receptor [1] is 24 nM; on Nociceptin receptor [2], 93.3 nM. For the same compound, the Selectivity Index at Nociceptin receptor [3] worked out at 0.51.

Regarding `C[C@H](NC(=O)CCCN1C(=O)CC(SC[C@H](NC(=O)[C@H](CCCCN)NC(=O)[C@H](CCCNC(=N)N)NC(=O)[C@H](C)NC(=O)[C@H](CO)NC(=O)[C@H](CCCCN)NC(=O)[C@H](CCCNC(=N)N)NC(=O)[C@H](C)NC(=O)CNC(=O)[C@@H](NC(=O)[C@H](Cc2ccccc2)NC(=O)CNC(=O)CNC(=O)[C@@H](N)Cc2ccccc2)[C@@H](C)O)C(N)=O)C1=O)C(=O)N[C@@H](Cc1cnc[nH]1)C(=O)N[C@@H](C)C(=O)N[C@@H](Cc1cnc[nH]1)C(=O)N[C@@H](C)C(=O)N[C@@H](Cc1cnc[nH]1)C(=O)N[C@@H](C)C(=O)N[C@@H](Cc1cnc[nH]1)C(=O)N[C@@H](C)C(=O)N[C@@H](Cc1cnc[nH]1)C(=O)N[C@@H](C)C(=O)N[C@@H](Cc1cnc[nH]1)C(N)=O` (stereo not given in full) (I: H-FGGFTGARKSARKC-NH2 / II: AHAHAHAHAHAH-NH2; linker I:14-II:N via X2), the EC50 on Nociceptin receptor [1] is 7.94 nM; at Nociceptin receptor [2], 9.33 nM. Further, the Selectivity Index at Nociceptin receptor [3] is -0.05.

In the case of `C[C@H](NC(=O)CCCN1C(=O)CC(SC[C@H](NC(=O)[C@H](CCCCN)NC(=O)[C@H](CCCNC(=N)N)NC(=O)[C@H](C)NC(=O)[C@H](CO)NC(=O)[C@H](CCCCN)NC(=O)[C@H](CCCNC(=N)N)NC(=O)[C@H](C)NC(=O)CNC(=O)[C@@H](NC(=O)[C@H](Cc2ccccc2)NC(=O)CNC(=O)CNC(=O)[C@@H](N)Cc2ccccc2)[C@@H](C)O)C(N)=O)C1=O)C(=O)N[C@@H](CCCCN)C(=O)N[C@@H](C)C(=O)N[C@@H](CCCCN)C(=O)N[C@@H](C)C(=O)N[C@@H](CCCCN)C(=O)N[C@@H](C)C(=O)N[C@@H](CCCCN)C(=O)N[C@@H](C)C(=O)N[C@@H](CCCCN)C(=O)N[C@@H](C)C(=O)N[C@@H](CCCCN)C(N)=O` (stereo not given in full) (I: H-FGGFTGARKSARKC-NH2 / II: AKAKAKAKAKAK-NH2; linker I:14-II:N via X2), the EC50 at Nociceptin receptor [1] was 0.794 nM; at Nociceptin receptor [2], 17.4 nM. Besides, the Selectivity Index on Nociceptin receptor [3] worked out at 1.18.

Turning to `C[C@H](NC(=O)CNC(=O)[C@@H](NC(=O)[C@H](Cc1ccccc1)NC(=O)CNC(=O)CNC(=O)[C@@H](N)Cc1ccccc1)[C@@H](C)O)C(=O)N[C@@H](CCCNC(=N)N)C(=O)N[C@@H](CCCCN)C(=O)N[C@@H](CO)C(=O)N[C@@H](C)C(=O)N[C@@H](CCCNC(=N)N)C(=O)N[C@@H](CCCCN)C(=O)N[C@@H](CSC1CC(=O)N(CCCC(=O)NCC(=O)N[C@@H](CC(=O)O)C(=O)NCC(=O)N[C@@H](CC(=O)O)C(=O)NCC(=O)N[C@@H](CC(=O)O)C(=O)NCC(=O)N[C@@H](CC(=O)O)C(=O)NCC(=O)N[C@@H](CC(=O)O)C(=O)NCC(=O)N[C@@H](CC(=O)O)C(N)=O)C1=O)C(N)=O` (stereo not given in full) (I: H-FGGFTGARKSARKC-NH2 / II: GDGDGDGDGDGD-NH2; linker I:14-II:N via X2), the concentration for a half-maximal effect (EC50) at Nociceptin receptor [1] was 17.8 nM; on Nociceptin receptor [2], 49 nM. Besides, the Selectivity Index at Nociceptin receptor [3] was 0.81.

For the compound `C[C@H](NC(=O)CNC(=O)[C@@H](NC(=O)[C@H](Cc1ccccc1)NC(=O)CNC(=O)CNC(=O)[C@@H](N)Cc1ccccc1)[C@@H](C)O)C(=O)N[C@@H](CCCNC(=N)N)C(=O)N[C@@H](CCCCN)C(=O)N[C@@H](CO)C(=O)N[C@@H](C)C(=O)N[C@@H](CCCNC(=N)N)C(=O)N[C@@H](CCCCN)C(=O)N[C@@H](CSC1CC(=O)N(CCCC(=O)NCC(=O)N[C@@H](Cc2cnc[nH]2)C(=O)NCC(=O)N[C@@H](Cc2cnc[nH]2)C(=O)NCC(=O)N[C@@H](Cc2cnc[nH]2)C(=O)NCC(=O)N[C@@H](Cc2cnc[nH]2)C(=O)NCC(=O)N[C@@H](Cc2cnc[nH]2)C(=O)NCC(=O)N[C@@H](Cc2cnc[nH]2)C(N)=O)C1=O)C(N)=O` (stereo not given in full) (I: H-FGGFTGARKSARKC-NH2 / II: GHGHGHGHGHGH-NH2; linker I:14-II:N via X2), the results for the EC50 at Nociceptin receptor [1] and on Nociceptin receptor [2] were 4.27 nM and 12.6 nM, respectively. In addition, on Nociceptin receptor [3], the Selectivity Index amounted to 0.17.

Regarding H-FGGFNGARKSARK-NH2, the EC50 at Nociceptin receptor [1] was 9.33 nM; on Nociceptin receptor [2] it was 27.5 nM.
